# T cell HTS = T cell immune modulation candidate; actives 0.068% (n = 330,000); 2C CD8+ T cell-vesicle binding, flow cytometry; hits give low values; response (vesicle binding), % at 7 µM;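 active = response, share of CD8 T cells binding vesicles, and their 90th percentile fluorescence all below set limits, cut at about 80% in these data, passing the limit was not always enough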;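 note: values below 100% mean blocked vesicle binding to the CD8+ T cells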
#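 Assay system – 2C mouse CD8+ T cells · Also added – QL9-loaded Drosophila micro-vesicles · Timing – Cell–vesicle co-incubation 1.5 h at 37 °C, staining 20 min on ice · Signal – flow cytometry of vesicle-bound cells · Measure – percent CD8+ FL2 mean versus row control · Controls – Peptide-free naked vesicles (low) and QL9 vesicles with 0.7% DMSO vehicle (high)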
# NR2E3 ag-1 = NR2E3 (human) agonism. AID 2300. Q9Y5X4. GST-NR2E3/biotin-RetCOR TR-FRET, 1536-well. actives 0.12% (n = 320,000). inhibition of corepressor binding, % at 4.78 µM;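 active = percent inhibition above the cutoff of mean plus 3 SD of all tested compounds, set per screening campaign, cut at about 20% in these data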;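 note: 0% = DMSO wells and 100% = biotin wells as full block of FRET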
# Target sequence (Q9Y5X4 whole entry, looked up): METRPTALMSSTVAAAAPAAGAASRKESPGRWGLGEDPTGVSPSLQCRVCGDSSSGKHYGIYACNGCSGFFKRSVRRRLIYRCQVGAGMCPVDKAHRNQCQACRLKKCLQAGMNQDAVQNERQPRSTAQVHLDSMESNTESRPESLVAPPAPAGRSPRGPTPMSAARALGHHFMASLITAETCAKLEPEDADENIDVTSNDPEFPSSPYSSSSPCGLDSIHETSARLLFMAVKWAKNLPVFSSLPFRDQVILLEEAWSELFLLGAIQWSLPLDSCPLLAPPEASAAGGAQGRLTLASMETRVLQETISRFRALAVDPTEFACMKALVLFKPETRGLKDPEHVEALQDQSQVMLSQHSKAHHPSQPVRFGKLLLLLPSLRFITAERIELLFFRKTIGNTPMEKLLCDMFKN
#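 Assay system: NR2E3–RetCOR corepressor complex. Quantity: 1.35 nM GST-NR2E3. Buffer or medium: pH 7.5 Tris-based buffer. Reagent: biotinylated RetCOR corepressor at 7 nM final. Schedule: 5 h at 4 °C. Detection: TR-FRET, emission read at 617 and 671 nm. Replicates: one well per compound, singlicate testing.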
# GAA850 FXN act = frataxin GAA850 promoter activation; activation, % at 6 µM; HEK293 lucGAA850 FXN promoter luciferase reporter, 24 h; percent of 10 µM SAHA response; actives 0.56% (n = 360,000);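 active = activation above the average of all compounds screened plus 3 SD, cutoff fixed separately per campaign, cut at about 7.5% in these data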;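 note: 0% = DMSO wells and 100% = 10 µM SAHA wells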
# NR2E3 ag-2 = activates human NR2E3 receptor; Q9Y5X4; inhibition of corepressor binding, % at 3.98 µM; CHO-S Gal4-NCOR/VP16-NR2E3 two-hybrid, luciferase; actives 0.35% (n = 360,000);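 active = inhibition above the mean of all tested compounds plus 3 SD, cut at about 70% in these data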;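 note: 0% = DMSO with NR2E3 transfected cells and 100% = cells lacking NR2E3 construct; higher means lower luciferase signal from less NR2E3 corepressor binding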
# Myeloid diff 2 = promotes myeloid progenitor differentiation. AID 624256. ER-HoxA9 myeloid progenitors, lysozyme-GFP differentiation, flow cytometry. actives 1% (n = 360,000). calls only at 10 µM;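 active = normalized GFP-positive differentiation at or above the plate's own cutoff, the solvent-only control mean plus 3 SD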;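 note: cells exposed to compound for four days before flow analysis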
# NR2E3 ag confirm = NR2E3 agonism confirmed in two-hybrid assay | shares compounds with NR2E3 ag-2 | CHO-S mammalian two-hybrid NR2E3-NCOR, luciferase luminescence | inhibition, % at 3.98 µM | actives 51% (n = 2,300) | AID 624378;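 active = average inhibition above a cutoff equal to the mean inhibition of all tested compounds plus one SD, cut at about 70% in these data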;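 note: 0% = DMSO in NR2E3 cells and 100% = DMSO in cells lacking NR2E3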
# GAL4-VP16 luc = GAL4-VP16 reporter inhibition in NR2E3 agonist counterscreen; actives 29% (n = 2,300); CHO-S GAL4-VP16 luciferase reporter, luminescence; shares compounds with NR2E3 ag-2; inhibition, % at 3.98 µM;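 active = mean inhibition above a cutoff equal to the average over all tested compounds plus one standard deviation, cut at about 70% in these data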;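 note: luciferase from a UAS reporter driven by GAL4-VP16 transactivation; 0% = DMSO with VP16-transfected cells and 100% = DMSO with cells lacking VP16; higher means less reporter light so more repression of VP16 activity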
# Starred values were filed as active, the others as inactive; i = inactive; ? = inconclusive; . = not tested or not shown; + = active, no number. Shown are actives, neighbours in structure and some others; about 2% of the full set was active somewhere.
SMILES,T cell HTS,NR2E3 ag-1,GAA850 FXN act,NR2E3 ag-2,Myeloid diff 2,NR2E3 ag confirm,GAL4-VP16 luc
O=C1COc2ccc(C(=O)COC(=O)CCCOc3ccccc3)cc2N1,.,.,3,11,i,.,.
Cc1ccc(CC(=O)Nc2ccncc2)cc1,153,2,-2,50,i,66,50
CC(=O)Nc1ccc2c(c1)C(=O)c1cccc(C(=O)O)c1-2,.,.,0,-5,i,.,.
Brc1ccc(N/N=C(/N=Nc2nn[nH]n2)c2ccccc2)cc1,414,0,-4,72*,i,94*,35
COc1ccc(OCC(=O)N/N=C(\C)c2ccc(-n3ccnc3)cc2)cc1,269,0,-1,0,i,.,.
O=C(NCc1ccco1)c1cccc(NC(=O)c2ccccc2)c1,445,-3,-2,50,i,23,22
COc1cccc(Nc2nc(N)nc(-c3oc4ccccc4c3C)n2)c1,i,0,-2,-157,i,.,.
CCn1ncc(/C=C/C(=O)Nc2c(C)nn(Cc3ccc(Cl)cc3Cl)c2C)c1C,676,-3,-2,50,i,32,40
Cc1ccc(-n2nc3c(=O)n(C(C)C(=O)NCCC4=CCCCC4)nc(C)c3c2C)cc1 (configuration not stated),99,-2,-4,51,i,12,41
COc1ccc(C(=O)N2CCN(c3ccccc3Cl)CC2)cc1S(=O)(=O)NC1CC1,142,5,1,0,i,.,.
CO/N=C/c1ccc(N2CCN(C(=O)c3ccc(Cl)cc3Cl)CC2)c([N+](=O)[O-])c1,254,1,-1,76*,i,91*,76*
Cc1nn(C(C)(C)C)c(C)c1/C=N/OC(=O)Nc1ccc(Cl)c(Cl)c1,243,-2,-13,92*,i,36,96*
O=C(Nc1ccccc1Cl)C1CCCN(S(=O)(=O)c2cccc3cccnc23)C1 (configuration not stated),428,-1,0,-12,?,.,.
Cn1c(=S)c2[nH]c(SCC3CCCO3)nc2n(C)c1=O (configuration not stated),.,.,2,53,i,38,-5
Cc1cc(C)c(S(=O)(=O)/N=C2/C=C(Sc3ncn[nH]3)C(=O)c3ccccc32)cc1C,531,9,-13,102*,i,49,-12
CC1(Cc2ccc(OC(F)(F)F)cc2)C(=O)Nc2ccc(S(=O)(=O)NC3CCCCC3)cc21 (configuration not stated),.,.,1,85*,i,51,23
Cc1ccc(S(=O)(=O)N2[C@@H](c3ccc(C(C)(C)C)cc3)C(C(=O)O)=CC[C@H]2c2cccc(Cl)c2)cc1,972,.,-1,84*,i,70,29
Cc1cc(CSc2nc(C)cc(=O)[nH]2)c2ncccc2c1,392,-3,2,86*,i,94*,72*
Cn1c(=O)n(C)c2cc(NS(=O)(=O)c3ccc(C(C)(C)C)cc3)ccc21,133,2,6,63,.,82*,76*
COc1ccc(-c2csc(C(O)c3ccc(F)c(OC)c3)n2)cc1 (configuration not stated),.,.,0,44,i,.,.
Cc1sc2ncnc(NCC3COc4ccccc4O3)c2c1C (configuration not stated),181,-1,-3,92*,+,97*,89*
Cn1cccc1C(=O)NC(=O)COC(=O)c1ccc(S(C)(=O)=O)c([N+](=O)[O-])c1,255,.,7,-10,i,.,.
Cc1nn(Cc2ccc(Cl)c(Cl)c2)c(C)c1NC(=O)c1cc(-c2ccco2)on1,.,2,1,51,i,79*,66
CNC(=O)OCc1cocc1COC(=O)NC,.,.,.,4,i,.,.
Cc1cccc(N2CCN(C(=O)C3CCC(CNS(=O)(=O)c4cccs4)CC3)CC2)c1C (configuration not stated),263,6,-2,49,?,36,51
SMILES,T cell HTS,NR2E3 ag-1,GAA850 FXN act,NR2E3 ag-2,Myeloid diff 2,NR2E3 ag confirm,GAL4-VP16 luc
C[C@@H](NC(=O)[C@@H]1CCCN1C(=O)[C@@H]1CCCN1C(=O)OC(C)(C)C)c1ccccc1,.,.,.,-10,i,.,.
Cc1csc2ncnc(N3CCN(S(=O)(=O)c4cccc(C(F)(F)F)c4)CC3)c12,233,1,0,94*,?,97*,90*
Cc1sc2ncnc(NCC(C)(C)N3CCOCC3)c2c1C,56*,2,0,91*,i,80*,66
Cc1ccc(C(C#N)c2ccc(C(=O)c3ccc(F)cc3)cc2)cc1 (configuration not stated),214,3,0,49,i,59,45
CC(C)C(Sc1nc(-c2ccccc2)cc(-c2ccccc2)c1C#N)C(=O)O (configuration not stated),246,4,6,58,i,63,33
Oc1ccccc1/C=N/NC(=S)NC1CC2CCC1C2 (configuration not stated),269,3,5,48,i,-164,-101
Cc1nn(-c2ccccc2)c2nc(N)c(C(N)=O)cc12,370,-2,2,-23,i,.,.
CCc1ccc(-c2nc(CSCC(=O)NC3CC3)c(C)o2)cc1,400,2,-13,111*,i,98*,97*
Cc1cc(C2=NNC(=NC3CC3)SC2)c(C)n1-c1ccccc1F,239,1,-16,94*,i,89*,91*
COc1cc(C(=O)NCCOc2cc(C)ccc2C(C)C)cc(OC)c1OC,100,1,-1,56,i,38,31
CC(C)(C)c1ccc(C(=O)N2CCC2(C)C(=O)NS(=O)(=O)c2ccccc2Cl)cc1 (configuration not stated),.,.,0,2,i,.,.
Cc1cc(C)c(CN2CCN(C(=O)Cn3cnc4c(OCc5ccccc5)ncnc43)CC2)c(C)c1,254,.,-4,71*,i,67,56
COc1cc(C2NC(=O)NC(C)=C2C(=O)OCC2CCCCC2)ccc1O (configuration not stated),330,-2,4,-6,i,.,.
Cc1cccc(OCCCC(=O)Nc2nc3ccccc3[nH]2)c1,210,-2,0,53,i,72*,-18
Cc1nn(Cc2ccc(Cl)c(Cl)c2)c(C)c1NC(=O)c1sc2ccccc2c1Cl,264,0,-2,51,i,57,29

# Assay outcomes (PubChem)
